The target of assay [1] is T1, Neutrophil cytosol factor 1 (Homo sapiens, UniProt P14598). Briefly: Covalent inhibition of recombinant human His-tagged p47phox SH3A-B domain (151 to 285 residues) expressed in Escherichia coli BL21 (DE3) cells interaction with Cy5-p22phox149-162 incubated for 10 mins by fluorescence polarization competition assay. (Polarisation of emitted light reports the rotation of a fluorescent probe.)

The target of assay [2] is T1, Neutrophil cytosol factor 1. Briefly: Covalent inhibition of recombinant human His-tagged p47phox SH3A-B domain (151 to 285 residues) expressed in Escherichia coli BL21 (DE3) cells interaction with Cy5-p22phox149-162 incubated for 10 mins in presence of TCEP by fluorescence polarization competition assay. An outline of the steps: (§1)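 Heterologous competition FP. The compound was titrated as a 12-point two-fold series in duplicate against 1.25 μM p47phox SH3A-B and 5 nM Cy5-p22phox149-162. Buffer was HBS (50 mM Hepes, 150 mM NaCl, 0.005% Tween 20, pH 7.4), with or without TCEP. Incubation was 10 min or 2 h at room temperature before the FP read.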

For assay [3] the target is unchanged. Description: Ratio of Ki for recombinant human His-tagged p47phox SH3A-B domain (151 to 285 residues) expressed in Escherichia coli BL21 (DE3) cells in presence of TCEP to Ki for recombinant human His-tagged p47phox SH3A-B domain (151 to 285 residues) expressed in Escherichia coli BL21 (DE3) cells by fluorescence polarization competition assay. An outline of the steps:
as §1

For assay [4] the target is unchanged. Description: Covalent inhibition of recombinant human His-tagged p47phox SH3A-B domain (151 to 285 residues) expressed in Escherichia coli BL21 (DE3) cells interaction with Cy5-p22phox149-162 incubated for 2 hrs by fluorescence polarization competition assay. An outline of the steps: as §1
Assay [5] shares this target. Briefly: Non-reversible binding affinity to immobilized recombinant human His-tagged p47phox SH3A-B domain (151 to 285 residues) expressed in Escherichia coli BL21 (DE3) cells assessed as slow dissociation rate at 12.5 uM by SPR assay. The gist of the method: (§2)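 p47phox SH3A-B (residues 151-285) immobilized at 4684 RU by His capture then amine coupling; compound injected at 12.5 μM in HBS pH 7.4 (10 mM Hepes, 150 mM NaCl, 0.005% Tween) at 25 °C. Sensorgrams were blank- and reference-subtracted with DMSO calibration. Complex then exposed to 2 mM TCEP.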
(In general: SPR reads the build-up and loss of mass on a sensor chip optically.)

Assay [6] has the same target. Briefly: Binding affinity to immobilized recombinant human His-tagged p47phox SH3A-B domain (151 to 285 residues) expressed in Escherichia coli BL21 (DE3) cells at 12.5 uM in presence of TCEP by SPR assay. The gist of the method:
as §2

Assay [7] shares this target. Briefly: Binding affinity to recombinant human His-tagged p47phox SH3A-B domain (151 to 285 residues) expressed in Escherichia coli BL21 (DE3) cells assessed as increase in protein molecular weight at 200 uM by ESI/LC-MS analysis.
Assay [8] shares this target. Description: Binding affinity to recombinant human His-tagged p47phox SH3A-B domain (151 to 285 residues) expressed in Escherichia coli BL21 (DE3) cells assessed as protein aggregation by measuring increase in maximum dimensions of the particles by SAXS study analysis. The gist of the method: (§3)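 His-tag removed by HRV-3C protease. Protein (2-5.6 mg/mL, 130-370 μM final) was buffer-exchanged into 10 mM Hepes, 150 mM NaCl, 4% DMSO, pH 7.4, with 100 or 200 μM compound. Samples were held at 6 °C and measured at room temperature, λ 1.34 Å, q 0.01-0.5 Å−1. Fifteen to twenty 60 s frames were radially averaged, and buffer scattering was subtracted.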

The target is the same in assay [9]. Description: Binding affinity to recombinant human His-tagged p47phox SH3A-B domain (151 to 285 residues) expressed in Escherichia coli BL21 (DE3) cells assessed as protein aggregation by measuring increase in SAXS-derived radius of gyration by SAXS study analysis. The gist of the method:
as §3

Assay [10] has the same target. Briefly: Binding affinity to recombinant human His-tagged p47phox SH3A-B domain (151 to 285 residues) expressed in Escherichia coli BL21 (DE3) cells assessed as protein aggregation by measuring increase in concentration-normalized scattering intensity by SAXS study analysis. The gist of the method: as §3
For assay [11] the target is unchanged. Description: Binding affinity to recombinant human His-tagged p47phox SH3A-B domain (151 to 285 residues) expressed in Escherichia coli BL21 (DE3) cells assessed as protein aggregation by SAXS study analysis. Particulars: TDE = time-dependent effect. The gist of the method:
as §3

Assay [12] has the same target. Description: Binding affinity to recombinant human His-tagged 15N-labeled p47phox SH3A-B domain (151 to 285 residues) expressed in Escherichia coli BL21 (DE3) cells assessed as compound interaction with protein at Cys196 in SH3A domain by NMR spectroscopy.
Assay [13] has the same target. Description: Binding affinity to immobilized recombinant human His-tagged p47phox SH3A-B domain (151 to 285 residues) expressed in Escherichia coli BL21 (DE3) cells assessed as dissociation constant by SPR assay.

The values that follow come from ChEMBL document CHEMBL4376880, “Developing Inhibitors of the p47phox-p22phox Protein-Protein Interaction by Fragment-Based Drug Discovery” (J Med Chem, 2020).

Active and inactive are the calls of the source. The calls are words filed in the database; no cut-off is given here.

A word on the Kd: it is the concentration at which binding is half-saturated.

T1 sequence (P14598 whole entry, the tested form may be a part): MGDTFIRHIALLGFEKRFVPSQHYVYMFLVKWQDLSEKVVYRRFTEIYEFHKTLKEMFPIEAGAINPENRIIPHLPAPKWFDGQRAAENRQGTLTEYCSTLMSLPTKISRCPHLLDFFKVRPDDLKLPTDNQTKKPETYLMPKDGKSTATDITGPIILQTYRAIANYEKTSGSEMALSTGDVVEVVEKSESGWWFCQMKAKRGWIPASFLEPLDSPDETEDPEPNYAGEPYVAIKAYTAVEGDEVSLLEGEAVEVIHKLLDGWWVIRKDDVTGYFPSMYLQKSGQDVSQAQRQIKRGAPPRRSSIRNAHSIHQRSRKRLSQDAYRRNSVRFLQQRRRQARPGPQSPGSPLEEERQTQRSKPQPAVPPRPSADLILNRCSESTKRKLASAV

`O=c1c2ccccc2[se]n1-c1ccccc1` [EBSELEN]: the Ki in [1] (read-out: Ki) was 63 µM; in assay [2], more than 300 µM; in assay [4], 12 µM. In assay [3], the Ratio Ki was more than 10. Moreover, the result in assay [5], in assay [7], in [8], in assay [9], in assay [10] and in assay [12] was Active. The outcome in assay [6] was inactive. For the same molecule, the Activity result in [11] is “Tde”.

With `CN1CCCN(Cc2ccc(CN)cc2)CC1`, the Ki result in assay [1] is on record as “Not Active”. Besides, in assay [13], the Kd is 418 µM.

On to `Cc1cc(N2CCNCC2)nc2ccccc12`, for which the Ki in assay [1] (read-out: Ki) worked out at 1070 µM.

Regarding `COCCNc1ccc2ccccc2n1`, the Ki in assay [1] (read-out: Ki) was more than 2000 µM.

Take `Nc1ncccn1`: the Ki in [1] (read-out: Ki) is more than 2000 µM.

Turning to `c1ccc2c(N3CCNCC3)cccc2c1`, the Ki in [1] (read-out: Ki) came out at 1520 µM. The Kd in assay [13] came out at 366 µM.

`Cc1cc(N2CCN(C)CC2)c2ccccc2n1`: the Ki in assay [1] (read-out: Ki) is more than 2000 µM.

Consider `Nc1cccc2cccnc12` [8-AMINOQUINOLINE], for which the Ki in assay [1] (read-out: Ki) is more than 2000 µM.

Turning to `Nc1ccc2cc(OCc3ccc(Cl)cc3)ccc2n1`, the Ki in [1] (read-out: Ki) was more than 2000 µM.

`Nc1ccc2cc(OCC3CCCCC3)ccc2n1`: the Ki in assay [1] (read-out: Ki) is more than 2000 µM.

For `c1ccc2nc(N3CCNCC3)ccc2c1` [QUIPAZINE], the Ki in assay [1] (read-out: Ki) stood at 1410 µM. Moreover, the Kd in assay [13] is 420 µM.

In the case of `Nc1cnc2ccccc2c1`, in assay [1] (read-out: Ki), the Ki was more than 2000 µM.

In the case of `Nc1cc(OCc2ccc(Cl)cc2)c2ccccc2n1`, the Ki in [1] (read-out: Ki) is more than 2000 µM.

As for `Nc1cccc2ncccc12`, the Ki in [1] (read-out: Ki) is more than 2000 µM.

As for `NCc1ccc2ccccc2n1`, in assay [1] (read-out: Ki), the Ki is more than 2000 µM.

Take `Nc1ccnc2ccccc12` [QUINOLIN-4-AMINE]: the Ki in [1] (read-out: Ki) is 1520 µM. Moreover, the Kd in [13] worked out at 765 µM.

As for `c1ccc2ncccc2c1` [QUINOLINE], the Ki in assay [1] (read-out: Ki) is more than 2000 µM.

Take `Oc1ccc2ccccc2n1`: the Ki in assay [1] (read-out: Ki) is more than 2000 µM.

For the molecule `Nc1ccc2cc(OCCOCCOCCOCCOc3ccc4nc(N)ccc4c3)ccc2n1`, the Ki in assay [1] (read-out: Ki) was 32.7 µM.

Turning to `Nc1ccc2cccc(O)c2n1`, the Ki in assay [1] (read-out: Ki) is 1380 µM.

For the molecule `Nc1cc(Cl)c2ccccc2n1`, in [1] (read-out: Ki), the Ki was more than 2000 µM.

`Cc1ccc2ccccc2n1` [QUINALDINE]: the Ki in assay [1] (read-out: Ki) was more than 2000 µM.

For `Cc1cc(N)c2ccccc2n1`, the Ki in assay [1] (read-out: Ki) worked out at 1070 µM. Also, the Kd in [13] came out at 521 µM.

As for `OCCOCCNc1ccc2ccccc2n1`, the Ki in [1] (read-out: Ki) is more than 2000 µM.

With `c1cc(N2CCNCC2)ccn1`, the Ki in assay [1] (read-out: Ki) was determined as 302 µM.

For `Nc1ccc2cc(-c3ccc(Cl)cc3)ccc2n1`, the Ki in assay [1] (read-out: Ki) was more than 2000 µM.

For the molecule `CC(=O)Nc1ccc2ccccc2n1`, the Ki in [1] (read-out: Ki) is more than 2000 µM.

`Nc1ccc2ncccc2c1`: the Ki in assay [1] (read-out: Ki) is more than 2000 µM.

For `Nc1ccc2cc(OCc3ccccc3)ccc2n1`, in assay [1] (read-out: Ki), the Ki is more than 2000 µM.

Turning to `Nc1ccccn1` [2-AMINOPYRIDINE], in assay [1] (read-out: Ki), the Ki is more than 2000 µM.

In the case of `Nc1ccc2ccccc2c1` [NAPHTHYLAMINE], the Ki in [1] (read-out: Ki) is more than 2000 µM.

As for `Cc1cc(N2CCN(C(=O)OC(C)(C)C)CC2)c2ccccc2n1`, the Ki in [1] (read-out: Ki) is more than 2000 µM.

On to `Nc1ccc2cc(COc3ccc(Cl)cc3)ccc2n1`, for which the Ki in assay [1] (read-out: Ki) is more than 2000 µM.

On to `Nc1cc(O)c2ccccc2n1`, for which the Ki in [1] (read-out: Ki) is more than 2000 µM.
